The results in this text go back to ChEMBL document CHEMBL1142198, “Diversity of ampicillin resistance genes and antimicrobial susceptibility patterns in Haemophilus influenzae strains isolated in Korea” (2007).

Each structure is given as a SMILES string. ≈ marks a conversion by molar mass, not a printed value.

Common to all, as to type: functional
Assay [1] concerns Haemophilus influenzae. Put plainly: Antimicrobial activity against Haemophilus influenzae BLNAR strains. The method, boiled down:
(§1)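 Etest MIC determination on Haemophilus test medium agar inoculated evenly with a broth suspension equivalent to a 0.5 McFarland standard. Once dry, strips for 10 antibiotics applied; incubated 35°C, 5% CO2, 20 h. MIC read at complete growth inhibition. ATCC 49766 and ATCC 49247 included as controls in each batch. Korean clinical isolates 2000–2005 classified by nitrocefin disk and PCR.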

For assay [2], the system named is Haemophilus influenzae. Put plainly: Antimicrobial activity against Haemophilus influenzae BLPACR strains. The method, boiled down:
as §1

Assay [3] concerns Haemophilus influenzae. Briefly: Antimicrobial activity against Haemophilus influenzae BLPAR strains. The gist of the method:
as §1

The test system of assay [4] is Haemophilus influenzae. Put plainly: Antimicrobial activity against Haemophilus influenzae strains that are normal flora. The method, boiled down:
as §1

Assay [5] deals with Haemophilus influenzae. Briefly: Antimicrobial activity against Haemophilus influenzae BLNAS strains. The method, boiled down: as §1
Assay [6] has as its system Haemophilus influenzae. Briefly: Antimicrobial activity against Haemophilus influenzae strains causing clinical infections. The gist of the method:
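Etest MICs for 196 clinical-infection isolates collected 2000–2005 at two Seoul tertiary-care hospitals. A 0.5 McFarland broth suspension was spread on Haemophilus test medium agar, strips applied once dry, then incubated 35°C, 5% CO2, 20 h. ATCC 49766 and ATCC 49247 served as controls in each batch.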

With `CC1(C)S[C@@H]2[C@H](NC(=O)[C@H](N)c3ccccc3)C(=O)N2[C@H]1C(=O)O` [AMPICILLIN], the MIC50 came to 0.75 µg/mL (≈ 2.15 µM) with Haemophilus influenzae [1]; 256 µg/mL (≈ 733 µM) against Haemophilus influenzae [2]; 256 µg/mL (≈ 733 µM) with Haemophilus influenzae [3]; 0.38 µg/mL (≈ 1.09 µM) against Haemophilus influenzae [4]; 0.25 µg/mL (≈ 0.715 µM) against Haemophilus influenzae [5]; 24 µg/mL (≈ 68.7 µM) against Haemophilus influenzae [6]. Besides, the MIC90 came to 256 µg/mL (≈ 733 µM) with Haemophilus influenzae [1]; 256 µg/mL (≈ 733 µM) with Haemophilus influenzae [2]; 256 µg/mL (≈ 733 µM) in the assay with Haemophilus influenzae [3]; 256 µg/mL (≈ 733 µM) against Haemophilus influenzae [4]; 0.38 µg/mL (≈ 1.09 µM) against Haemophilus influenzae [5]; 256 µg/mL (≈ 733 µM) against Haemophilus influenzae [6].
In the case of `N[C@@H](C(=O)N[C@@H]1C(=O)N2C(C(=O)O)=C(Cl)CS[C@H]12)c1ccccc1` [CEFACLOR ANHYDROUS], the MIC50 in the assay on Haemophilus influenzae [1] was 6 µg/mL (≈ 16.3 µM); against Haemophilus influenzae [2] it was 16 µg/mL (≈ 43.5 µM); in the assay on Haemophilus influenzae [3], 12 µg/mL (≈ 32.6 µM); against Haemophilus influenzae [4] it was 2 µg/mL (≈ 5.44 µM); in the assay with Haemophilus influenzae [5], 2 µg/mL (≈ 5.44 µM); in the assay with Haemophilus influenzae [6] it was 8 µg/mL (≈ 21.8 µM). The MIC90 against Haemophilus influenzae [1] is 256 µg/mL (≈ 696 µM); against Haemophilus influenzae [2], 256 µg/mL (≈ 696 µM); against Haemophilus influenzae [3], 256 µg/mL (≈ 696 µM); against Haemophilus influenzae [4], 256 µg/mL (≈ 696 µM); in the assay on Haemophilus influenzae [5], 6 µg/mL (≈ 16.3 µM); with Haemophilus influenzae [6], 256 µg/mL (≈ 696 µM).
Regarding `C=CC1=C(C(=O)O)N2C(=O)[C@@H](NC(=O)/C(=N\OCC(=O)O)c3csc(N)n3)[C@H]2SC1` [CEFIXIME], the MIC50 is 0.064 µg/mL (≈ 0.141 µM) against Haemophilus influenzae [1]; 0.064 µg/mL (≈ 0.141 µM) in the assay with Haemophilus influenzae [2]; 0.047 µg/mL (≈ 0.104 µM) against Haemophilus influenzae [3]; 0.047 µg/mL (≈ 0.104 µM) against Haemophilus influenzae [4]; 0.023 µg/mL (≈ 0.0507 µM) against Haemophilus influenzae [5]; 0.047 µg/mL (≈ 0.104 µM) in the assay with Haemophilus influenzae [6]. Further, the MIC90 was 32 µg/mL (≈ 70.6 µM) against Haemophilus influenzae [1]; 256 µg/mL (≈ 565 µM) against Haemophilus influenzae [2]; 32 µg/mL (≈ 70.6 µM) against Haemophilus influenzae [3]; 32 µg/mL (≈ 70.6 µM) against Haemophilus influenzae [4]; 0.064 µg/mL (≈ 0.141 µM) against Haemophilus influenzae [5]; 0.75 µg/mL (≈ 1.65 µM) against Haemophilus influenzae [6].
With `CO/N=C(\C(=O)N[C@@H]1C(=O)N2C(C(=O)O)=C(COC(N)=O)CS[C@H]12)c1ccco1` [CEFUROXIME], the MIC50 against Haemophilus influenzae [1] stood at 1 µg/mL (≈ 2.36 µM); in the assay on Haemophilus influenzae [2], 1 µg/mL (≈ 2.36 µM); with Haemophilus influenzae [3], 1 µg/mL (≈ 2.36 µM); in the assay on Haemophilus influenzae [4], 0.5 µg/mL (≈ 1.18 µM); in the assay with Haemophilus influenzae [5], 0.5 µg/mL (≈ 1.18 µM); in the assay on Haemophilus influenzae [6], 1 µg/mL (≈ 2.36 µM). Besides, the MIC90 turned out to be 8 µg/mL (≈ 18.9 µM) against Haemophilus influenzae [1]; 256 µg/mL (≈ 603 µM) with Haemophilus influenzae [2]; 256 µg/mL (≈ 603 µM) against Haemophilus influenzae [3]; 256 µg/mL (≈ 603 µM) with Haemophilus influenzae [4]; 1 µg/mL (≈ 2.36 µM) with Haemophilus influenzae [5]; 8 µg/mL (≈ 18.9 µM) in the assay on Haemophilus influenzae [6].
Regarding `O=C(N[C@H](CO)[C@H](O)c1ccc([N+](=O)[O-])cc1)C(Cl)Cl` [CHLORAMPHENICOL], the MIC50 in the assay on Haemophilus influenzae [1] was 0.5 µg/mL (≈ 1.55 µM); in the assay with Haemophilus influenzae [2] it was 0.5 µg/mL (≈ 1.55 µM); with Haemophilus influenzae [3] it was 0.75 µg/mL (≈ 2.32 µM); against Haemophilus influenzae [4] it was 0.75 µg/mL (≈ 2.32 µM); in the assay with Haemophilus influenzae [5], 0.5 µg/mL (≈ 1.55 µM); in the assay with Haemophilus influenzae [6] it was 0.5 µg/mL (≈ 1.55 µM). Also, the MIC90 in the assay with Haemophilus influenzae [1] amounted to 6 µg/mL (≈ 18.6 µM); against Haemophilus influenzae [2] it was 8 µg/mL (≈ 24.8 µM); with Haemophilus influenzae [3], 12 µg/mL (≈ 37.1 µM); against Haemophilus influenzae [4], 4 µg/mL (≈ 12.4 µM); with Haemophilus influenzae [5] it was 0.75 µg/mL (≈ 2.32 µM); against Haemophilus influenzae [6] it was 8 µg/mL (≈ 24.8 µM).
Take `CC[C@H]1OC(=O)[C@H](C)[C@@H](O[C@H]2C[C@@](C)(OC)[C@@H](O)[C@H](C)O2)[C@H](C)[C@@H](O[C@@H]2O[C@H](C)C[C@H](N(C)C)[C@H]2O)[C@](C)(OC)C[C@@H](C)C(=O)[C@H](C)[C@@H](O)[C@]1(C)O` [CLARITHROMYCIN]: the MIC50 in the assay with Haemophilus influenzae [1] was 12 µg/mL (≈ 16 µM); in the assay with Haemophilus influenzae [2], 16 µg/mL (≈ 21.4 µM); against Haemophilus influenzae [3], 16 µg/mL (≈ 21.4 µM); against Haemophilus influenzae [4], 16 µg/mL (≈ 21.4 µM); against Haemophilus influenzae [5], 16 µg/mL (≈ 21.4 µM); against Haemophilus influenzae [6], 16 µg/mL (≈ 21.4 µM). Further, the MIC90 was 24 µg/mL (≈ 32.1 µM) against Haemophilus influenzae [1]; 256 µg/mL (≈ 342 µM) in the assay with Haemophilus influenzae [2]; 32 µg/mL (≈ 42.8 µM) in the assay on Haemophilus influenzae [3]; 32 µg/mL (≈ 42.8 µM) against Haemophilus influenzae [4]; 24 µg/mL (≈ 32.1 µM) in the assay on Haemophilus influenzae [5]; 32 µg/mL (≈ 42.8 µM) with Haemophilus influenzae [6].
In the case of `C[C@H]1COc2c(N3CCN(C)CC3)c(F)cc3c(=O)c(C(=O)O)cn1c23.C[C@H]1COc2c(N3CCN(C)CC3)c(F)cc3c(=O)c(C(=O)O)cn1c23.O` [LEVOFLOXACIN], the MIC50 came out at 0.023 µg/mL against Haemophilus influenzae [1]; 0.016 µg/mL with Haemophilus influenzae [2]; 0.016 µg/mL against Haemophilus influenzae [3]; 0.023 µg/mL with Haemophilus influenzae [4]; 0.016 µg/mL in the assay with Haemophilus influenzae [5]; 0.016 µg/mL with Haemophilus influenzae [6]. Also, the MIC90 is 1 µg/mL in the assay with Haemophilus influenzae [1]; 0.047 µg/mL against Haemophilus influenzae [2]; 0.032 µg/mL against Haemophilus influenzae [3]; 1 µg/mL with Haemophilus influenzae [4]; 0.032 µg/mL in the assay on Haemophilus influenzae [5]; 0.32 µg/mL against Haemophilus influenzae [6].
In the case of `C[C@@H](O)[C@H]1C(=O)N2C(C(=O)O)=C(S[C@@H]3CN[C@H](C(=O)N(C)C)C3)[C@H](C)[C@H]12` [MEROPENEM], the MIC50 against Haemophilus influenzae [1] was 0.125 µg/mL (≈ 0.326 µM); against Haemophilus influenzae [2] it was 0.19 µg/mL (≈ 0.495 µM); in the assay on Haemophilus influenzae [3], 0.094 µg/mL (≈ 0.245 µM); against Haemophilus influenzae [4], 0.094 µg/mL (≈ 0.245 µM); in the assay on Haemophilus influenzae [5], 0.064 µg/mL (≈ 0.167 µM); in the assay with Haemophilus influenzae [6], 0.094 µg/mL (≈ 0.245 µM). Moreover, the MIC90 in the assay with Haemophilus influenzae [1] stood at 32 µg/mL (≈ 83.4 µM); in the assay on Haemophilus influenzae [2] it was 0.38 µg/mL (≈ 0.991 µM); against Haemophilus influenzae [3] it was 32 µg/mL (≈ 83.4 µM); against Haemophilus influenzae [4], 32 µg/mL (≈ 83.4 µM); against Haemophilus influenzae [5], 0.125 µg/mL (≈ 0.326 µM); against Haemophilus influenzae [6] it was 32 µg/mL (≈ 83.4 µM).
